ChEMBL document CHEMBL1136371, “The design of 8,8-dimethyl[1,6]naphthyridines as potential anticonvulsant agents” (Bioorg Med Chem Lett, 2003)

Legend:
[1] = organism: Rattus norvegicus; assay: Binding affinity at [3H]SB-204269 binding site expressed as pKi; assay type: functional
In short: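 Radioligand binding with [3H]SB-204269, reported as pKi. All determinations run in triplicate.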

[2] = tested on: Rattus norvegicus; assay: Anticonvulsant activity by using rat MEST test at 2 mg/kg p.o. 2 hr post-dose; assay type: functional; settings: route oral
In short: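 Rat maximal electroshock seizure threshold (MEST) test. Oral dosing at 2 mg/kg, doses as free base; reference anticonvulsant given at 2.5 mg/kg p.o. Seizure threshold read 2 h post-dose as % increase versus vehicle-treated controls. Significance by Litchfield–Wilcoxon analysis.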

[3] = Plasma clearance was determined; assay type: ADME, organism-based; settings: rat
[4] = organism: Rattus norvegicus; assay: Compound tested for its ability to protect rat from hindlimb tonic seizures following a shock by using ALLFITrd quo; assay type: functional
In short: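 Rat supraMES model. Oral doses of 1, 10 and 30 mg/kg. At 4 h post-dose, a single corneal-electrode shock of 180 mA lasting 0.3 s was given. Protection from hindlimb tonic seizures was scored against control, and ED50 was derived by ALLFIT fitting.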

[5] = Oral bioavailability at the dose of 2 mg/kg in rat; assay type: ADME, organism-based; settings: in vivo
In short: (§1)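 Rat pharmacokinetics after iv and po administration. Oral bioavailability (Fpo) was measured with oral dosing at 2 mg/kg, and blood clearance (CLb) in mL/min/kg.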

[6] = Oral bioavailability in rat; assay type: ADME, organism-based; settings: in vivo; in short: as §1
[7] = Oral bioavailability; assay type: ADME, organism-based; settings: rat, in vivo; in short: as §1

Compound | Log Ki [1] | Increase [2] [%] | other results
COc1ccc(C(=O)Nc2cnc3c(c2)CN(C)CC3(C)C)cc1C#N | -7.3 | 110 | 
CC(=O)c1ccc2c(c1)[C@H](NC(=O)c1ccc(F)cc1)[C@@H](O)C(C)(C)O2 [CARABERSAT] |  | 120 | ED50 [4]: 6.3 mg/kg
COc1ccc(C(=O)Nc2ccc3c(c2)CN(C)CC3)cc1C(F)(F)F | -8.9 |  | bioavailability [6]: 2%
CCOc1ccc(C(=O)Nc2cnc3c(c2)CNCC3(C)C)cc1C(F)(F)F | -8.6 | 80 | 
COc1ccc(C(=O)Nc2cnc3c(c2)CNCC3(C)C)cc1F | -7.2 |  | 
CC(C)Oc1ccc(C(=O)Nc2cnc3c(c2)CNCC3(C)C)cc1C(F)(F)F | -8.4 | 15 | 
COc1ccc(C(=O)Nc2cnc3c(c2)CNCC3(C)C)cc1Br | -8.7 | 260 | 
CN1Cc2cc(NC(=O)c3ccccc3)cnc2C(C)(C)C1 | -6.2 | 3 | 
COc1ccc(C(=O)Nc2cnc3c(c2)CNCC3(C)C)cc1Cl | -8.1 | 260 | 

Continued, in another order:

Log Ki [1] | Compound | Increase [2] [%] | other results
-8.5 | COc1ccc(C(=O)Nc2cnc3c(c2)CN(C)CC3(C)C)cc1Cl | 380 | 
-8.6 | COc1ccc(C(=O)Nc2cnc3c(c2)CN(C)CC3(C)C)cc1Br | 210 | 
-8.7 | COc1ccc(C(=O)Nc2cnc3c(c2)CNCC3(C)C)cc1C(F)(F)F | 260 | clearance [3]: 30 mL/min/kg; ED50 [4]: 3.9 mg/kg; bioavailability [5]: > 50%
-8.8 | COc1ccc(C(=O)Nc2cnc3c(c2)CN(C)CC3(C)C)cc1C(F)(F)F | 570 | bioavailability [7]: 20%
-8.5 | CCOc1ccc(C(=O)Nc2cnc3c(c2)CN(C)CC3(C)C)cc1C(F)(F)F | 310 | 
-7.3 | COc1ccc(C(=O)Nc2cnc3c(c2)CN(C)CC3(C)C)cc1F |  | 
